Test results taken from ChEMBL document CHEMBL4428035, “Urea derivates of ursolic, oleanolic and maslinic acid induce apoptosis and are selective cytotoxic for several human tumor cell lines” (Eur J Med Chem, 2016).
Calls of active or inactive are those of the source. No cut-off for these calls is given here.

Tests used:
518A2 = assay: Cytotoxicity against human 518A2 cells assessed as reduction in cell proliferation after 96 hrs by sulforhodamine B assay; type: functional, cell-based; conditions: 518A2, 96 h
FaDu = assay: Cytotoxicity against human FADU cells assessed as reduction in cell proliferation after 96 hrs by sulforhodamine B assay; type: functional, cell-based
HT-29 = assay: Cytotoxicity against human HT-29 cells assessed as reduction in cell proliferation after 96 hrs by sulforhodamine B assay; type: functional, cell-based; conditions: HT-29, 96 h
MCF7 = assay: Cytotoxicity against human MCF7 cells assessed as reduction in cell proliferation after 96 hrs by sulforhodamine B assay; type: functional, cell-based; conditions: MCF7, 96 h
A549 = assay: Cytotoxicity against human A549 cells assessed as reduction in cell proliferation after 96 hrs by sulforhodamine B assay; type: functional, cell-based; conditions: A549, 96 h
A2780 [1] = assay: Cytotoxicity against human A2780 cells assessed as reduction in cell proliferation after 96 hrs by sulforhodamine B assay; type: functional, cell-based; conditions: A2780, 96 h
SW-1736 = assay: Cytotoxicity against human SW1736 cells assessed as reduction in cell proliferation after 96 hrs by sulforhodamine B assay; type: functional, cell-based; conditions: SW-1736, 96 h
NIH3T3 = assay: Cytotoxicity against mouse NIH/3T3 cells assessed as reduction in cell proliferation after 96 hrs by sulforhodamine B assay; type: ADME, cell-based; conditions: NIH3T3, 96 h
A2780 [2] = assay: Induction of apoptosis in human A2780 cells assessed as viable cells at 10 uM after 24 hrs by Annexin V/propidium iodide staining based flow cytometry relative to control; type: functional; conditions: A2780, 24 h, read-out: Activity
Procedure, shortened: (§1)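 Annexin V/propidium iodide staining of A2780 cells exposed to 10 µM compound for 24 h and 48 h, read by flow cytometry. Viable, apoptotic, necrotic and secondary-necrotic fractions were reported as relative changes versus untreated control (%).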

A2780 [3] = assay: Induction of apoptosis in human A2780 cells assessed as apoptotic cells at 10 uM after 24 hrs by Annexin V/propidium iodide staining based flow cytometry relative to control; type: functional; procedure, shortened: as §1
A2780 [4] = assay: Induction of apoptosis in human A2780 cells assessed as secondary necrotic cells at 10 uM after 24 hrs by Annexin V/propidium iodide staining based flow cytometry relative to control; type: functional; procedure, shortened: as §1
A2780 [5] = assay: Induction of apoptosis in human A2780 cells assessed as necrotic cells at 10 uM after 24 hrs by Annexin V/propidium iodide staining based flow cytometry relative to control; type: functional; procedure, shortened: as §1
A2780 [6] = assay: Induction of apoptosis in human A2780 cells assessed as viable cells at 10 uM after 48 hrs by Annexin V/propidium iodide staining based flow cytometry relative to control; type: functional; conditions: A2780, 48 h, read-out: Activity; procedure, shortened: as §1
A2780 [7] = assay: Induction of apoptosis in human A2780 cells assessed as apoptotic cells at 10 uM after 48 hrs by Annexin V/propidium iodide staining based flow cytometry relative to control; type: functional; procedure, shortened: as §1
A2780 [8] = assay: Induction of apoptosis in human A2780 cells assessed as secondary necrotic cells at 10 uM after 48 hrs by Annexin V/propidium iodide staining based flow cytometry relative to control; type: functional; procedure, shortened: as §1
A2780 [9] = assay: Induction of apoptosis in human A2780 cells assessed as necrotic cells at 10 uM after 48 hrs by Annexin V/propidium iodide staining based flow cytometry relative to control; type: functional; procedure, shortened: as §1
A2780 [10] = assay: Cell cycle arrest in human A2780 cells assessed as decrease in G1/G0 phase at 10 uM after 24 hrs by FACS analysis; type: functional, cell-based
Procedure, shortened: (§2)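 Living A2780 cells treated with 10 µM test agent for 24 h and 48 h, then examined for cell-cycle distribution by FACS. Phase populations (Sub-G1, G1/G0, S, G2/M) were quantified by model fitting and expressed as arithmetic means of the population distribution (%).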

A2780 [11] = assay: Cell cycle arrest in human A2780 cells assessed as increase in S phase at 10 uM after 24 hrs by FACS analysis; type: functional, cell-based; procedure, shortened: as §2
A2780 [12] = assay: Cell cycle arrest in human A2780 cells assessed as decrease in G2/M phase at 10 uM after 24 hrs by FACS analysis; type: functional, cell-based; procedure, shortened: as §2
A2780 [13] = assay: Cell cycle arrest in human A2780 cells assessed as increase in subG1 phase at 10 uM after 48 hrs by FACS analysis; type: functional, cell-based; procedure, shortened: as §2
A2780 [14] = assay: Cell cycle arrest in human A2780 cells assessed as decrease in G1/G0 phase at 10 uM after 48 hrs by FACS analysis; type: functional, cell-based; procedure, shortened: as §2
A2780 [15] = assay: Cell cycle arrest in human A2780 cells assessed as decrease in S phase at 10 uM after 48 hrs by FACS analysis; type: functional, cell-based; procedure, shortened: as §2
[16] = Selectivity index, ratio of EC50 for mouse NIH/3T3 cells to EC50 for human A2780 cells; conditions: NIH/3T3 cells versus A2780 cells
[17] = Selectivity index, ratio of EC50 for mouse NIH/3T3 cells to EC50 for human HT-29 cells; conditions: NIH/3T3 cells versus HT-29 cells
[18] = Selectivity index, ratio of EC50 for mouse NIH/3T3 cells to EC50 for human MCF7 cells; conditions: NIH/3T3 cells versus MCF7 cells
[19] = Selectivity index, ratio of EC50 for mouse NIH/3T3 cells to EC50 for human A549 cells; conditions: NIH/3T3 cells versus A549 cells
A2780 [20] = assay: Induction of apoptosis in human A2780 cells assessed as caspase-3 activation up to 72 hrs by flow cytometry; type: functional, cell-based
Procedure, shortened: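 Caspase activation in A2780 cells was measured by flow cytometry after 24, 48 and 72 h of treatment.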

[21] = Selectivity index, ratio of EC50 for mouse NIH/3T3 cells to EC50 for human 518A2 cells
[22] = Selectivity index, ratio of EC50 for mouse NIH/3T3 cells to EC50 for human FADU cells
[23] = Selectivity index, ratio of EC50 for mouse NIH/3T3 cells to EC50 for human SW1736 cells

SMILES: CC(=O)O[C@H]1C[C@]2(C)[C@H]3CC=C4[C@@H]5CC(C)(C)CC[C@]5(C(=O)NCc5ccccc5)CC[C@@]4(C)[C@]3(C)CC[C@H]2C(C)(C)[C@H]1OC(C)=O
- EC50 (518A2): 0.9 µM
- EC50 (FaDu): 2 µM
- EC50 (HT-29): 3.7 µM
- EC50 (MCF7): 3.5 µM
- EC50 (A549): 5.6 µM
- EC50 (A2780 [1]): 0.5 µM
- EC50 (SW-1736): 3.4 µM
- EC50 (NIH3T3): 9.4 µM
- change in viable cells vs control (%) at 10 µM (A2780 [2]): -11%
- Activity (A2780 [3]): 5%
- Activity (A2780 [4]): 6%
- Activity (A2780 [5]): -1%
- viability at 10 µM (A2780 [6]): -79%
- Activity (A2780 [7]): 55%
- Activity (A2780 [8]): 23%
- Activity (A2780 [9]): 1%
- Activity (A2780 [10]): Active
- Activity (A2780 [11]): Active
- Activity (A2780 [12]): Active
- Activity (A2780 [13]): Active
- Activity (A2780 [14]): Active
- Activity (A2780 [15]): Active

SMILES: CC(=O)O[C@@H]1C[C@]2(C)[C@H]3CC=C4[C@@H]5CC(C)(C)CC[C@]5(C(=O)NCc5ccccc5)CC[C@@]4(C)[C@]3(C)CC[C@H]2C(C)(C)[C@H]1OC(C)=O
- EC50 (518A2): 1.5 µM
- EC50 (FaDu): 3.1 µM
- EC50 (HT-29): 4.7 µM
- EC50 (MCF7): 7.7 µM
- EC50 (A549): 2.5 µM
- EC50 (A2780 [1]): 0.5 µM
- EC50 (NIH3T3): 33.8 µM
- selectivity ratio [16]: 70

SMILES: COCO[C@@H]1C[C@]2(C)[C@H]3CC=C4[C@@H]5CC(C)(C)CC[C@]5(C(=O)NCc5ccccc5)CC[C@@]4(C)[C@]3(C)CC[C@H]2C(C)(C)[C@H]1O
- EC50 (518A2): 3.2 µM
- EC50 (FaDu): 3.3 µM
- EC50 (HT-29): 5.2 µM
- EC50 (MCF7): 5.5 µM
- EC50 (A549): 12.8 µM
- EC50 (SW-1736): 5.4 µM
- EC50 (NIH3T3): 16.5 µM
- selectivity ratio [17]: 5
- selectivity ratio [18]: 5
- selectivity ratio [19]: 5
- selectivity ratio [16]: 5

SMILES: CC(=O)O[C@H]1C[C@]2(C)[C@H]3CC=C4[C@@H]5CC(C)(C)CC[C@]5(C(=O)NCc5ccccc5)CC[C@@]4(C)[C@]3(C)CC[C@H]2C(C)(C)[C@@H]1OC(C)=O
- EC50 (518A2): 2.3 µM
- EC50 (FaDu): 3.3 µM
- EC50 (HT-29): 5.2 µM
- EC50 (MCF7): 7.6 µM
- EC50 (A549): 8.8 µM
- EC50 (A2780 [1]): 1.1 µM
- EC50 (SW-1736): 5.2 µM
- EC50 (NIH3T3): 7.7 µM
- change in viable cells vs control (%) at 10 µM (A2780 [2]): -12%
- Activity (A2780 [3]): 4%
- Activity (A2780 [4]): 9%
- Activity (A2780 [5]): 1%
- viability at 10 µM (A2780 [6]): -75%
- Activity (A2780 [7]): 45%
- Activity (A2780 [8]): 29%
- Activity (A2780 [9]): 0%
- Activity (A2780 [10]): Active
- Activity (A2780 [11]): Active
- Activity (A2780 [12]): Active
- Activity (A2780 [13]): Active
- Activity (A2780 [14]): Active
- Activity (A2780 [15]): Active

SMILES: CC(=O)O[C@H]1C[C@]2(C)[C@H]3CC=C4[C@@H]5CC(C)(C)CC[C@]5(NC(=O)Nc5ccccc5)CC[C@@]4(C)[C@]3(C)CC[C@H]2C(C)(C)[C@H]1OC(C)=O
- EC50 (518A2): 1.2 µM
- EC50 (HT-29): 2.3 µM
- EC50 (MCF7): 2.8 µM
- EC50 (A549): 4.4 µM
- EC50 (A2780 [1]): 0.9 µM
- EC50 (SW-1736): 2.8 µM
- EC50 (NIH3T3): > 120 µM
- change in viable cells vs control (%) at 10 µM (A2780 [2]): -43%
- Activity (A2780 [3]): 33%
- Activity (A2780 [4]): 11%
- Activity (A2780 [5]): -1%
- Activity (A2780 [10]): Active
- Activity (A2780 [11]): Active
- Activity (A2780 [12]): Active
- Activity (A2780 [13]): Active
- Activity (A2780 [14]): Active
- Activity (A2780 [15]): Active
- Activity (A2780 [20]): inactive

SMILES: CC(=O)O[C@@H]1[C@H](OC(C)=O)C[C@]2(C)[C@H]3CC=C4[C@@H]5CC(C)(C)CC[C@]5(C(=O)NCc5ccccc5)CC[C@@]4(C)[C@]3(C)CC[C@H]2C1(C)C
- EC50 (518A2): 5.7 µM
- EC50 (FaDu): 5.5 µM
- EC50 (HT-29): 7.7 µM
- EC50 (MCF7): 7.8 µM
- EC50 (A549): 15.6 µM
- EC50 (A2780 [1]): 1.9 µM
- EC50 (SW-1736): 20.7 µM
- EC50 (NIH3T3): 11.4 µM
- change in viable cells vs control (%) at 10 µM (A2780 [2]): -16%
- Activity (A2780 [3]): 5%
- Activity (A2780 [4]): 10%
- Activity (A2780 [5]): 1%
- viability at 10 µM (A2780 [6]): -65%
- Activity (A2780 [7]): 45%
- Activity (A2780 [8]): 20%
- Activity (A2780 [9]): -1%
- Activity (A2780 [10]): Active
- Activity (A2780 [11]): Active
- Activity (A2780 [12]): Active
- Activity (A2780 [13]): Active
- Activity (A2780 [14]): Active
- Activity (A2780 [15]): Active

SMILES: CC(=O)O[C@H]1C[C@]2(C)[C@H]3CC=C4[C@@H]5CC(C)(C)CC[C@]5(NC(=O)Oc5ccccc5)CC[C@@]4(C)[C@]3(C)CC[C@H]2C(C)(C)[C@H]1OC(C)=O
- EC50 (518A2): 4.4 µM
- EC50 (HT-29): 8.5 µM
- EC50 (MCF7): 5.8 µM
- EC50 (A549): 8.5 µM
- EC50 (A2780 [1]): 2.4 µM
- EC50 (SW-1736): 7.3 µM
- EC50 (NIH3T3): 15.4 µM
- change in viable cells vs control (%) at 10 µM (A2780 [2]): -4%
- Activity (A2780 [3]): 2%
- Activity (A2780 [4]): 3%
- Activity (A2780 [5]): -1%
- Activity (A2780 [10]): Active
- Activity (A2780 [11]): Active
- Activity (A2780 [12]): Active
- Activity (A2780 [13]): Active
- Activity (A2780 [14]): Active
- Activity (A2780 [15]): Active

SMILES: COCCO[C@@H]1C[C@]2(C)[C@H]3CC=C4[C@@H]5CC(C)(C)CC[C@]5(C(=O)NCc5ccccc5)CC[C@@]4(C)[C@]3(C)CC[C@H]2C(C)(C)[C@H]1OCCOC
- EC50 (518A2): 3.5 µM
- EC50 (HT-29): 4.9 µM
- EC50 (MCF7): 6.8 µM
- EC50 (A549): 4.9 µM
- EC50 (A2780 [1]): 2.7 µM
- EC50 (SW-1736): 4.6 µM
- EC50 (NIH3T3): 15.5 µM
- Ratio EC50 [21]: 5
- Ratio EC50 [22]: 5
- selectivity ratio [17]: 5
- selectivity ratio [18]: 5
- selectivity ratio [19]: 5
- selectivity ratio [16]: 5
- Ratio EC50 [23]: 5
